Results as given in ChEMBL document CHEMBL1152650, “Synthesis and in vitro evaluation of pteridine analogues as monoamine oxidase B and nitric oxide synthase inhibitors” (Bioorg Med Chem, 2009).

Assays:
[1] = Inhibition of NOS in Sprague-Dawley rat brain homogenate assessed as conversion of oxy-hemoglobin to met-hemoglobin; type: tissue-based
Outline: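 Brain of male Sprague-Dawley rat homogenised in HEPES/sucrose/EDTA/DTT with protease inhibitors and PMSF; the 12,000g supernatant is the enzyme source. Mix holds 500 µM HEPES, 250 µM CaCl2, homogenate from 2.36 mg tissue and 5% DMSO. Pre-incubated 3 min at 37 °C, then started with oxyHb 1.09 µM, NADPH 100 µM and L-arginine 100 µM. Scanned 390–430 nm every 10 s for 10 min; metHb taken as A401−A411. IC50 from rate versus log concentration.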

[2] = Inhibition of MAOB from baboon liver by spectrophotometry; parameters: species or system Papio hamadryas
Outline: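 Mitochondrial fraction of baboon liver (no MAO-A activity, so no clorgyline), 0.15 mg protein/mL in 100 mM sodium phosphate pH 7.4. Substrate MMTP 50 µM, 4% DMSO final. Incubated 37 °C for 10 min, then stopped with perchloric acid and centrifuged. MMDP+ read at 420 nm. At least eight concentrations over 3 orders of magnitude; IC50 from sigmoidal fit, mean ± SEM of duplicates.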

[3] = Inhibition of recombinant NOS from rat brain
Rattus norvegicus = organism: Rattus norvegicus; test: Ratio of IC50 for aminoguanidine to IC50 for drug for NOS in Sprague-Dawley rat brain homogenate; type: tissue-based
Papio hamadryas [4] = organism: Papio hamadryas; test: Inhibition of MAOB from baboon liver at 100 uM by spectrophotometry
[5] = molecular target: T1, Amine oxidase [flavin-containing] B (Mus musculus, UniProt Q8BW75); test: Inhibition of mouse brain MAOB
T1 sequence (Q8BW75 whole entry): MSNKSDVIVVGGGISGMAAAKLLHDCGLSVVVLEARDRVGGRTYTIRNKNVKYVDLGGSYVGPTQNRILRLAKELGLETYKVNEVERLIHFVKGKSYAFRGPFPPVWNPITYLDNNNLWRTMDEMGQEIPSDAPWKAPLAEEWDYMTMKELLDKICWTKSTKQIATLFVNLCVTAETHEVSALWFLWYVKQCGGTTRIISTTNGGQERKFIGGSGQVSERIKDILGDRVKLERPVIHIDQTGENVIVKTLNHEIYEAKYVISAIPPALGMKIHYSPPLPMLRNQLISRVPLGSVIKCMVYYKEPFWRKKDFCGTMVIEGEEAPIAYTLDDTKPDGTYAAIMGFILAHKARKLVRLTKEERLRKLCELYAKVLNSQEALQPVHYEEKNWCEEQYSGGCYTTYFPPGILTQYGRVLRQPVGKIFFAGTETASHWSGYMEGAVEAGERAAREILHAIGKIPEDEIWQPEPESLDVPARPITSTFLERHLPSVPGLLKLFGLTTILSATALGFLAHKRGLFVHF

Papio hamadryas [6] = organism: Papio hamadryas; test: Inhibition of MAOB from baboon liver at 30 uM by spectrophotometry

| IC50 [1] | IC50 [2] | Ki [2] | SMILES | also measured |
| --- | --- | --- | --- | --- |
| 1060 µM | 0.314 µM | 0.181 µM | Cn1c(=O)c2nc(/C=C/c3cccc(Cl)c3)cnc2n(C)c1=O |  |
|  |  |  | Nc1nc(N)c2c(n1)NCC(c1ccccc1)N2 (configuration not stated) | IC50 [3]: 6 µM |
|  | 12.1 µM | 6.96 µM | Cn1c(N)c(/N=C/C=C/c2ccccc2)c(=O)n(C)c1=O |  |
| 443 µM |  |  | Cn1c(=O)c2nc(-c3ccccc3)cnc2n(C)c1=O | Ratio IC50 (Rattus norvegicus): 23; inhibition (Papio hamadryas [4]): 12.2% |
| 577 µM | 0.602 µM | 0.348 µM | Cn1c(N)c(/N=C/C=C/c2cccc(Cl)c2)c(=O)n(C)c1=O |  |
|  |  |  | C[C@H](O)[C@H](O)C1CNc2nc(N)nc(N)c2N1 (some centres not stated) | Ki [3]: 0.013 µM |
|  |  |  | Cn1c(=O)c2c(nc(/C=C/c3cccc(Cl)c3)n2C)n(C)c1=O | Ki [5]: 0.1 µM |
| 6970 µM | 7.03 µM | 4.06 µM | Cn1c(N)c(/N=C/c2cccc(Cl)c2)c(=O)n(C)c1=O |  |
|  | 4.89 µM | 2.82 µM | Cn1c(=O)c2nc(-c3cccc(Cl)c3)cnc2n(C)c1=O |  |
| 467 µM |  |  | Cn1c(N)c(/N=C/c2ccccc2)c(=O)n(C)c1=O | Ratio IC50 (Rattus norvegicus): 23; inhibition (Papio hamadryas [6]): 17.8% |
